The list is not random: actives were taken first. Their share in the collection is about 3.5%.
bCat nuc transl: modulators of beta-catenin nuclear translocation. actives 0.3% (n = 190,000). nuclear translocation activity, % at 5 µM. AID 1665. HeLa beta-catenin nuclear translocation, immunofluorescence imaging;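 active = nuclear translocation activity above 50% at 5 µM, with a well cell count of 50 or more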;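 also: per-cell ratio of nuclear to cytoplasmic median beta-catenin stain intensity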
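Technique: fluorescence imaging of beta-catenin antibody stain plus DAPI / Material: human HeLa cell line / Incubation: compound treatment 24 h, 37°C, 5% CO2 / Read-out basis: % activation of per-cell nuclear versus cytoplasmic median beta-catenin signal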
RAM network inh: blocks the yeast RAM network; S. cerevisiae dse1pr::URA3 reporter, 5-FOA growth OD615, 2 d; analog-sensitive cbk1-as2 kinase mutant strain; actives 1.8% (n = 190,000); AID 868; inhibition, % at 50 µM;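 active = inhibition above a set limit, 3 SD over mean compound inhibition, cut at about 8.4% in these data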;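 also: inhibition rescues growth on 5-FOA so higher OD means more RAM inhibition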
MT stabilize HCS: stabilizes microtubules in HeLa cells. % tubulin-high responders, % at 10 µM. actives 0.83% (n = 200,000). AID 2205. HeLa tubulin immunostaining HCS, 24 h; share of cells brighter than vehicle mean+2SD;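 active = plate Z-score above 3 for both tubulin-high and condensed-nucleus cell shares, with cell loss under 80%, at 10 µM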;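 also: anti alpha tubulin signal scored within the nucleus-defined area of each cell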
BB579 growth dn: reduces growth of yeast BB579 in restrictive medium; inhibition, % at 10 µM; actives 0.51% (n = 140,000); AID 804; S. cerevisiae BB579 growth, OD615, 48 h;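 active = inhibition above a set limit, 3 SD over the mean compound inhibition, cut at about 44% in these data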
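System: Saccharomyces cerevisiae DeaD strain BB579, replicative lifespan model yeast. Buffer or medium: restrictive glucose-based CSMM-D medium. Doses: one dose, 10 µM compound with 0.25% DMSO. Timing: 4 h preincubation and 48 h exposure at 30 °C. Detection: turbidity as optical density at 615 nm. Benchmarks: amphotericin B 10 µg/mL, positive.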
HMGR II inh: E. faecalis class II HMG-CoA reductase inhibition; inhibition, % at 10 µM; AID 1066; purified E. faecalis HMGR, NADPH absorbance 340 nm kinetic; actives 0.41% (n = 190,000);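 active = inhibition above a set limit, the median over all tested compounds plus 3 SD, cut at about 9.5% in these data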;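 also: enzyme runs in reverse so mevalonate oxidation gives rising NADPH absorbance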
Yeast lifespan up: extends the lifespan of yeast; S. cerevisiae growth with nicotinamide, OD615; deaD strain in restrictive glucose medium; inhibition of the nicotinamide effect, % at 10 µM; actives 0.68% (n = 130,000); AID 775;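 active = inhibition above a set limit, placed 3 SD over the median of all compounds, cut at about 26% in these data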
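assay system = DeaD-strain S. cerevisiae | measured by = absorbance at 615 nm | probe or stimulus = nicotinamide 1.5 mM | buffer or medium = CSMM-D glucose medium, restrictive | times = 48 h at 30 °C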
Hits are given with their value; 0 = inactive; - = not tested or not shown.

SMILES	bCat nuc transl	RAM network inh	MT stabilize HCS	BB579 growth dn	HMGR II inh	Yeast lifespan up
CCC(=O)OCCNc1cc(Sc2nc3ccccc3s2)c2nonc2c1[N+](=O)[O-]	-	0	0	0	0	32.3
CC(=O)c1ccc(NC(=O)c2ccc(CSc3ccccc3)o2)cc1	0	8.6	0	0	0	0
O=C1C2C(c3ccccc3)C=CC(c3ccccc3)C2C(=O)N1c1ccncc1 (stereo not drawn)	-	0	0	0	0	0
COc1cc(OC)c(-c2c3cc(O)c(=O)cc-3oc3cc(O)c(O)cc23)cc1OC	0	10	0	0	0	0
CC(C)OCCCN1CN(S(=O)(=O)c2cccc(Cl)c2)c2nc3ccccc3nc21	0	9.1	0	0	0	0
Cc1ccc(N/N=C/c2c(O)cc(C)oc2=O)cc1	0	0	0	96	0	0
CCOC(=O)Cc1c(C)nc2c(-c3ccccc3)c(C)[nH]n2c1=O	-	0	0	0	0	0
CCOC(=O)C1=C(C)NC2=C(C(=O)CC(c3cccs3)C2)C1c1cccs1 (stereo not drawn)	0	0	18	0	0	-
O=C(Oc1csc(=S)n1C(=O)c1ccccc1)c1ccccc1	0	0	0	49	0	0
CN(CCOc1ccccc1)C(=O)c1cc([N+](=O)[O-])cc([N+](=O)[O-])c1	0	0	0	-	0	-
CSC1=N/C(=C\c2cccnc2)C(=O)N1c1ccccc1	0	0	0	0	0	0
CCSc1nnc(NC(=O)c2ccccn2)s1	-	0	0	97	0	0
CC(=O)Nc1c(S(=O)(=O)c2ccccc2)c2nc3ccccc3nc2n1Cc1ccccc1	0	0	0	0	0	0
CN1C/C(=C/c2cccnc2)C(=O)/C(=C/c2cccnc2)C1	0	0	52.7	0	0	51.2
O=C1c2ccccc2NC(c2ccc(-c3ccc(Br)cc3)o2)N1O (stereo not drawn)	0	0	0	93.6	0	0
Cc1nc2ccc(NC(=O)c3cc([N+](=O)[O-])cc([N+](=O)[O-])c3Cl)cc2s1	0	0	0	89	0	0
CCOc1ccccc1NC(=O)CC1Nc2ccccc2NC1=O (stereo not drawn)	0	0	0	0	0	-
COc1ccccc1NC(=O)/C(=C/c1cccc([N+](=O)[O-])c1)c1ccccc1	0	11.0	0	0	0	0
COC(=O)c1ccc(COc2cc(O)c3c(c2)OC(C)(C)CC3=O)cc1	0	10.1	0	0	0	0
COC(=O)CCN1CCc2cc(N=Nc3ccc([N+](=O)[O-])cc3)ccc21	0	-	-	-	-	-
CCOc1ccc(C2=Nn3c(nnc3-c3ccc(OC)cc3)SC2)cc1	106.1	0	39.6	0	0	0
CCOC(=O)c1ccc2c(c1)NCc1cccc(OC)c1O2	0	-	-	-	-	-
Clc1ccc(N=c2ssnc2Cl)cc1	0	0	0	76.9	0	-
CC1CCCC(NC(=O)CN(C)S(=O)(=O)c2cnc[nH]2)C1C (stereo not drawn)	0	0	0	-	14	-
CC(C)c1onc(C(=O)NC2CCCCC2)c1[N+](=O)[O-]	0	0	0	-	0	-
SMILES	bCat nuc transl	RAM network inh	MT stabilize HCS	BB579 growth dn	HMGR II inh	Yeast lifespan up
CCN(CC)S(=O)(=O)c1cc(C(=O)OCC(=O)Nc2cccc(S(=O)(=O)N(C)C)c2)ccc1F	0	9.2	0	-	0	-
CCOCCCNC(=S)N(Cc1ccco1)Cc1cc2cc3c(cc2[nH]c1=O)OCCO3	0	0	0	-	0	-
COc1ccc(C(=O)/C=C/Nc2ccc(S(=O)(=O)Nc3nc(C)cc(C)n3)cc2)cc1OC	-	0	0	0	0	0
CCNC(=S)N1CCc2cc(OC)c(OC)cc2C1COc1ccc(F)cc1 (stereo not drawn)	0	0	0	-	0	-
Cc1nn(C)c(Oc2ccccc2)c1CCNC(=O)C(C)(C)C	0	0	0	-	0	-
CC(C)(CO)NC(=O)CC1C(=O)NCCN1Cc1ccc(-c2ccccc2)cc1 (stereo not drawn)	0	0	0	-	0	-
CCOC(=O)c1cnn(-c2nc(-c3ccccc3)cs2)c1C(F)(F)F	0	10	0	0	0	0
